For 7 molecules, EC50, CC50 and IC50 results are on record in ChEMBL document CHEMBL1145189, “Synthesis and evaluation of S-acyl-2-thioethyl esters of modified nucleoside 5'-monophosphates as inhibitors of hepatitis C virus RNA replication” (J Med Chem, 2005).

A short description of assay [1]: Effective concentration against hepatitis C virus RNA replication in a subgenomic bicistronic replicon in HBI10A cells. To be noted: Homo sapiens. The format is functional, cell-based. In outline: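 Stable Huh-7-derived HBI10A hepatoma line carrying a subgenomic bicistronic HCV replicon. Compound incubated with cells for 24 h. Relative replicon RNA then quantified by in situ ribonuclease protection assay.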

A short description of assay [2]: Cytotoxic concentration of compound in human HBI10A cells infected with hepatitis C virus in MTS assay. The format is functional. The gist of the method:
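MTS cytotoxicity run on samples parallel to the replicon assay, at the same time (24 h compound exposure). Cells plated at 2.0 × 10⁴/well and compound added next day at 2× in medium. Incubation at 37 °C, 5% CO₂. MTS reagent added for 1 h, then absorbance read at 490 nm.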
Background: Tetrazolium dyes change colour on reduction, which living cells bring about.

Assay [3] is described as follows: Inhibitory concentration against hepatitis C virus NS5B-mediated RNA synthesis in HBI10A cells. The format is functional, cell-based. To be noted: Homo sapiens.

pEC50, pIC50: −log10 of the molar value.

For orientation: pEC50 means −log10 of the EC50, conventionally taken in molar units. Read a low pEC50 as a large EC50. Broadly, the CC50 is the concentration giving 50% cytotoxicity. Lower therefore signals greater toxicity to the cells. As usually defined, the pIC50 is −log10 of the IC50, conventionally taken in molar units.

With `CO[C@@H]1[C@H](O)[C@@H](COP(=O)(OCCSC(=O)C(C)(C)C)OCCSC(=O)C(C)(C)C)O[C@H]1n1cnc2c(O)nc(N)nc21`, in assay [1], the pEC50 was below 4.30. Also, in assay [2], the CC50 was above 50 µM.
Turning to `CC(C)(C)C(=O)SCCOP(=O)(OCCSC(=O)C(C)(C)C)OC[C@@H]1C[C@@H](O)[C@H](n2ccc3c(O)nc(N)nc32)O1`, the pEC50 in assay [1] is 5.14. The CC50 in assay [2] was above 50 µM.
Consider `CO[C@@H]1[C@H](O)[C@@H](CO)O[C@H]1n1ccc2c(O)nc(N)nc21`, for which the negative logarithm of the IC50 (pIC50) in assay [3] is 6.46. The pEC50 in assay [1] is below 4.30.
For `CO[C@@H]1[C@H](O)[C@@H](CO)O[C@H]1n1cnc2c(O)nc(N)nc21`, in that order: 5.92 and below 4.30.
`Nc1nc2c(ncn2[C@@H]2O[C@H](CO)C[C@H]2O)c(=O)[nH]1` had a negative logarithm of the IC50 (pIC50) in assay [3] of 6.22. Also, the pEC50 in assay [1] is below 4.30.
`CC(C)(C)C(=O)SCCOP(=O)(OCCSC(=O)C(C)(C)C)OC[C@@H]1C[C@@H](O)[C@H](n2cnc3c(O)nc(N)nc32)O1` had a negative logarithm of the EC50 (pEC50) in assay [1] of 4.64. Moreover, the CC50 in assay [2] was above 50 µM.
In the case of `Nc1ccn([C@@H]2O[C@H](CO)C[C@H]2O)c(=O)n1`, the pIC50 in assay [3] was 5.92. The molecule further had a pEC50 in assay [1] of 4.60. In addition, in assay [2], the CC50 is above 50 µM.
